Measurements taken from ChEMBL document CHEMBL1134325, “Diaminoindanes as microsomal triglyceride transfer protein inhibitors” (J Med Chem, 2001).
pIC50: −log10 of the molar value.

Tests used:
Canis familiaris [1] = experiment: Inhibition of plasma total cholesterol in the normolipidemic dogs after day 0 of oral administration of 10 mg/kg/ day.; assay type: functional, Canis lupus familiaris
In short: (§1)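 Normolipidemic dogs dosed once daily for 4 days by oral gavage, compound suspended in cornstarch vehicle. Plasma sampled 24 h after dosing on days 0, 2, 3 and 4, assayed for triglycerides and total cholesterol (mg/dL). Mean percent inhibition versus day-0 level is given for treated dogs; n = 6 per group; significance by one-way ANOVA, p < 0.05.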

Canis familiaris [2] = experiment: Inhibition of plasma total cholesterol in the normolipidemic dogs after day 3 of oral administration of 5 mg/kg/ day.; assay type: functional, Canis lupus familiaris; in short: as §1
Canis familiaris [3] = experiment: Inhibition of plasma total cholesterol in the normolipidemic dogs after day 3 of oral administration of 2.5 mg/kg/ day.; assay type: functional, Canis lupus familiaris; in short: as §1
Canis familiaris [4] = experiment: Inhibition of plasma total cholesterol in the normolipidemic dogs after day 4 of oral administration of 2.5 mg/kg/ day; assay type: functional, Canis lupus familiaris; in short: as §1
Canis familiaris [5] = experiment: Inhibition of plasma total triglycerides in the normolipidemic dogs after day 2 of oral administration of 1 mg/kg/ day.; assay type: functional, Canis lupus familiaris; in short: as §1
Rattus norvegicus [6] = experiment: Inhibition of total cholesterol in normolipidemic rats after 24 hr of 10 mg/kg oral dosing; assay type: functional
In short: (§2)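 Overnight-fasted normolipidemic rats received a single oral dose in cornstarch vehicle. Blood was drawn at 2, 6 and 24 h post-dose and assayed for triglycerides and total cholesterol, with free access to food after the 6 h sample. Value is mean percent inhibition versus a separate vehicle-treated group, unpaired t test p < 0.05, NS = no significant change, N = 6.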

Canis familiaris [7] = experiment: Inhibition of plasma total cholesterol in the normolipidemic dogs after day 2 of oral administration of 2.5 mg/kg/ day.; assay type: functional, Canis lupus familiaris; in short: as §1
Canis familiaris [8] = experiment: Inhibition of plasma total triglycerides in the normolipidemic dogs after day 3 of oral administration of 1 mg/kg/ day.; assay type: functional, Canis lupus familiaris; in short: as §1
Rattus norvegicus [9] = experiment: Inhibition of total cholesterol in normolipidemic rats after 6 hr of 10 mg/kg oral dosing; assay type: functional; in short: as §2
Rattus norvegicus [10] = experiment: Inhibition of total cholesterol in normolipidemic rats after 24 hr of 50 mg/kg oral dosing; assay type: functional; in short: as §2
Rattus norvegicus [11] = experiment: Inhibition of plasma triglycerides in normolipidemic rats after 24 hr of 50 mg/kg oral dosing; assay type: functional; in short: as §2
Canis familiaris [12] = experiment: Inhibition of plasma total cholesterol in the normolipidemic dogs after day 4 of oral administration of 1 mg/kg/ day; assay type: functional, Canis lupus familiaris; in short: as §1
Canis familiaris [13] = experiment: Inhibition of plasma total triglycerides in the normolipidemic dogs after day 2 of oral administration of 2.5 mg/kg/ day.; assay type: functional, Canis lupus familiaris; in short: as §1
Rattus norvegicus [14] = experiment: Inhibition of plasma triglycerides in normolipidemic rats after 2 hr of 10 mg/kg oral dosing; assay type: functional; in short: as §2
Canis familiaris [15] = experiment: Inhibition of plasma total triglycerides in the normolipidemic dogs after day 0 of oral administration of 5 mg/kg/ day.; assay type: functional, Canis lupus familiaris; in short: as §1
Canis familiaris [16] = experiment: Inhibition of plasma total triglycerides in the normolipidemic dogs after day 3 of oral administration of 2.5 mg/kg/ day.; assay type: functional, Canis lupus familiaris
Rattus norvegicus [17] = experiment: Inhibition of plasma triglycerides in normolipidemic rats after 6 hr of 50 mg/kg oral dosing; assay type: functional; in short: as §2
Rattus norvegicus [18] = experiment: Inhibition of plasma triglycerides in normolipidemic rats after 2 hr of 50 mg/kg oral dosing; assay type: functional; in short: as §2
Canis familiaris [19] = experiment: Inhibition of plasma total cholesterol in the normolipidemic dogs after day 3 of oral administration of 1 mg/kg/ day.; assay type: functional, Canis lupus familiaris; in short: as §1
Canis familiaris [20] = experiment: Inhibition of plasma total cholesterol in the normolipidemic dogs after day 2 of oral administration of 1 mg/kg/ day.; assay type: functional, Canis lupus familiaris; in short: as §1
Canis familiaris [21] = experiment: Inhibition of plasma total triglycerides in the normolipidemic dogs after day 2 of oral administration of 5 mg/kg/ day.; assay type: functional, Canis lupus familiaris; in short: as §1
Canis familiaris [22] = experiment: Inhibition of plasma total triglycerides in the normolipidemic dogs after day 0 of oral administration of 10 mg/kg/ day.; assay type: functional, Canis lupus familiaris; in short: as §1
Rattus norvegicus [23] = experiment: Inhibition of total cholesterol in normolipidemic rats after 2 hr of 50 mg/kg oral dosing; assay type: functional; in short: as §2
Canis familiaris [24] = experiment: Inhibition of plasma total triglycerides in the normolipidemic dogs after day 0 of oral administration of 2.5 mg/kg/ day.; assay type: functional, Canis lupus familiaris; in short: as §1
Canis familiaris [25] = experiment: Inhibition of plasma total cholesterol in the normolipidemic dogs after day 0 of oral administration of 5 mg/kg/ day.; assay type: functional, Canis lupus familiaris; in short: as §1
Canis familiaris [26] = experiment: Inhibition of plasma total triglycerides in the normolipidemic dogs after day 4 of oral administration of 5 mg/kg/ day; assay type: functional, Canis lupus familiaris
Canis familiaris [27] = experiment: Inhibition of plasma total cholesterol in the normolipidemic dogs after day 2 of oral administration of 10 mg/kg/ day.; assay type: functional, Canis lupus familiaris; in short: as §1
Rattus norvegicus [28] = experiment: Inhibition of plasma triglycerides in normolipidemic rats after 24 h of 10 mg/kg oral dosing; assay type: functional; in short: as §2
Canis familiaris [29] = experiment: Inhibition of plasma total triglycerides in the normolipidemic dogs after day 4 of oral administration of 2.5 mg/kg/ day; assay type: functional, Canis lupus familiaris
[30] = biological target: T1, Microsomal triglyceride transfer protein large subunit (Homo sapiens, UniProt P55157); experiment: In vitro inhibitory activity against MTP using MTP transfer assay
T1 sequence (P55157 whole entry): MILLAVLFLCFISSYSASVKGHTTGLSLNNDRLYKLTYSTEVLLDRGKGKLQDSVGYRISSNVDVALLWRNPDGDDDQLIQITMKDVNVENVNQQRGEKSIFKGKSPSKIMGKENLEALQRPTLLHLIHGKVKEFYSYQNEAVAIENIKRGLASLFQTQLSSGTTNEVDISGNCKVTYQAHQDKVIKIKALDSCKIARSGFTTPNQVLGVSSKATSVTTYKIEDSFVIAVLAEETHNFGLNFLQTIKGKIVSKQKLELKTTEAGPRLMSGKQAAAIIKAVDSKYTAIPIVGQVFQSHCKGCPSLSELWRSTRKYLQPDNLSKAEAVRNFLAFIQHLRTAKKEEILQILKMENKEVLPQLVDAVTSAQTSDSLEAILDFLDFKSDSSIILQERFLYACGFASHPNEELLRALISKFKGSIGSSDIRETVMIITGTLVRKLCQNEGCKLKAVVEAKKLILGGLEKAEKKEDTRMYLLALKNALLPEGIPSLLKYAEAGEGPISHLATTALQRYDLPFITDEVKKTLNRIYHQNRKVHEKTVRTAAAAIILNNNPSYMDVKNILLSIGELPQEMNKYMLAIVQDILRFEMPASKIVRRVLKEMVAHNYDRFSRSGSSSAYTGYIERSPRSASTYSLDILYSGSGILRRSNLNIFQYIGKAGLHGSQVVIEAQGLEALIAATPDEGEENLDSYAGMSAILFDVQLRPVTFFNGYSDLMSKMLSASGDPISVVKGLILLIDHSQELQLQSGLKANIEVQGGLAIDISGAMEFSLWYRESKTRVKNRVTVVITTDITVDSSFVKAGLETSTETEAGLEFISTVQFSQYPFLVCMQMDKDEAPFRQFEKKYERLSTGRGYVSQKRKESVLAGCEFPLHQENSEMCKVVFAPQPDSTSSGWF

Canis familiaris [31] = experiment: Inhibition of plasma total triglycerides in the normolipidemic dogs after day 3 of oral administration of 5 mg/kg/ day.; assay type: functional, Canis lupus familiaris
Canis familiaris [32] = experiment: Inhibition of plasma total cholesterol in the normolipidemic dogs after day 4 of oral administration of 5 mg/kg/ day; assay type: functional, Canis lupus familiaris; in short: as §1
Canis familiaris [33] = experiment: Inhibition of plasma total cholesterol in the normolipidemic dogs after day 0 of oral administration of 1 mg/kg/ day.; assay type: functional, Canis lupus familiaris; in short: as §1
Canis familiaris [34] = experiment: Inhibition of plasma total cholesterol in the normolipidemic dogs after day 3 of oral administration of 10 mg/kg/ day.; assay type: functional, Canis lupus familiaris; in short: as §1
Rattus norvegicus [35] = experiment: Inhibition of total cholesterol in normolipidemic rats after 2 hr of 10 mg/kg oral dosing; assay type: functional; in short: as §2
Canis familiaris [36] = experiment: Inhibition of plasma total triglycerides in the normolipidemic dogs after day 0 of oral administration of 1 mg/kg/ day.; assay type: functional, Canis lupus familiaris; in short: as §1
Canis familiaris [37] = experiment: Inhibition of plasma total triglycerides in the normolipidemic dogs after day 2 of oral administration of 10 mg/kg/ day.; assay type: functional, Canis lupus familiaris; in short: as §1
Canis familiaris [38] = experiment: Inhibition of plasma total cholesterol in the normolipidemic dogs after day 2 of oral administration of 5 mg/kg/ day.; assay type: functional, Canis lupus familiaris; in short: as §1
Canis familiaris [39] = experiment: Inhibition of plasma total cholesterol in the normolipidemic dogs after day 4 of oral administration of 10 mg/kg/ day.; assay type: functional, Canis lupus familiaris; in short: as §1
Canis familiaris [40] = experiment: Inhibition of plasma total triglycerides in the normolipidemic dogs after day 4 of oral administration of 10 mg/kg/ day; assay type: functional, Canis lupus familiaris
Canis familiaris [41] = experiment: Inhibition of plasma total triglycerides in the normolipidemic dogs after day 3 of oral administration of 10 mg/kg/ day.; assay type: functional, Canis lupus familiaris
Rattus norvegicus [42] = experiment: Inhibition of plasma triglycerides in normolipidemic rats after 6 hr of 10 mg/kg oral dosing; no significant change; assay type: functional, organism-based; parameters: dose 10 mg/kg; in short: as §2
Canis familiaris [43] = experiment: Inhibition of plasma total cholesterol in the normolipidemic dogs after day 0 of oral administration of 2.5 mg/kg/ day.; assay type: functional, Canis lupus familiaris; in short: as §1
Rattus norvegicus [44] = experiment: Inhibition of total cholesterol in normolipidemic rats after 6 hr of 50 mg/kg oral dosing; assay type: functional; in short: as §2
Canis familiaris [45] = experiment: Inhibition of plasma total triglycerides in the normolipidemic dogs after day 4 of oral administration of 1 mg/kg/ day; assay type: functional, Canis lupus familiaris

## COC(=O)N1CCN([C@H]2Cc3ccc(NC(=O)c4cccc(C)c4-c4ccc(C(F)(F)F)cc4)cc3C2)CC1
Canis familiaris [1]
  Lipid level: 143 mg/dL
Canis familiaris [2]
  Lipid level: <53 mg/dL
Canis familiaris [3]
  Lipid level: 53 mg/dL
Canis familiaris [4]
  Lipid level: <42 mg/dL
Canis familiaris [5]
  Lipid level: 28 mg/dL
Rattus norvegicus [6]
  Reduction: 15%
Canis familiaris [7]
  Lipid level: 67 mg/dL
Canis familiaris [8]
  Lipid level: 26 mg/dL
Rattus norvegicus [9]
  Reduction: 29%
Rattus norvegicus [10]
  Reduction: 18%
Rattus norvegicus [11]
  Reduction: 44%
Canis familiaris [12]
  Lipid level: <73 mg/dL
Canis familiaris [13]
  Lipid level: 28 mg/dL
Rattus norvegicus [14]
  Reduction: 70%
Canis familiaris [15]
  Lipid level: 37 mg/dL
Canis familiaris [16]
  Lipid level: 20 mg/dL
Rattus norvegicus [17]
  Reduction: 56%
Rattus norvegicus [18]
  Reduction: 80%
Canis familiaris [19]
  Lipid level: 83 mg/dL
Canis familiaris [20]
  Lipid level: 91 mg/dL
Canis familiaris [21]
  Lipid level: 20 mg/dL
Canis familiaris [22]
  Lipid level: 62 mg/dL
Rattus norvegicus [23]
  Reduction: 35%
Canis familiaris [24]
  Lipid level: 58 mg/dL
Canis familiaris [25]
  Lipid level: 127 mg/dL
Canis familiaris [26]
  Lipid level: 14 mg/dL
Canis familiaris [27]
  Lipid level: 79 mg/dL
Rattus norvegicus [28]
  Reduction: 29%
Canis familiaris [29]
  Lipid level: 25 mg/dL
[30]
  pIC50: 7.40
Canis familiaris [31]
  Lipid level: 17 mg/dL
Canis familiaris [32]
  Lipid level: 38 mg/dL
Canis familiaris [33]
  Lipid level: 120 mg/dL
Canis familiaris [34]
  Lipid level: 50 mg/dL
Rattus norvegicus [35]
  Reduction: 40%
Canis familiaris [36]
  Lipid level: 38 mg/dL
Canis familiaris [37]
  Lipid level: 24 mg/dL
Canis familiaris [38]
  Lipid level: 79 mg/dL
Canis familiaris [39]
  Lipid level: <31 mg/dL
Canis familiaris [40]
  Lipid level: 19 mg/dL
Canis familiaris [41]
  Lipid level: 18 mg/dL
Rattus norvegicus [42]
  NS: no significant change
Canis familiaris [43]
  Lipid level: 109 mg/dL
Rattus norvegicus [44]
  Reduction: 50%
Canis familiaris [45]
  Lipid level: 28 mg/dL
